Broadly, the MIC is the least concentration at which growth counts as inhibited. Low readings indicate inhibition by little substance, high ones a need for much substance.

The structures appear in SMILES notation. In brackets after ≈: the same amount, converted by molar mass.

Common to all, as to format: functional
For one experiment, the system named is Escherichia coli. Kind of experiment: Antibacterial activity against Escherichia coli ATCC 25922 after 24 hrs by broth dilution method. The note with it: ATCC 25922, 24 h. In a few lines:
(§1)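 Nutrient broth containing logarithmic twofold serial dilutions of compound, inoculated with about 5 × 10⁵ CFU/mL of actively dividing bacteria, incubated 24 h at 37 °C. Growth was read visually and spectrophotometrically. MIC was the lowest concentration (highest dilution) that arrested growth. Ciprofloxacin served as standard.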
On the technique in general: In broth dilution the organism is exposed to a series of concentrations in liquid medium.

Another experiment concerns Staphylococcus aureus. Kind of experiment: Antibacterial activity against Staphylococcus aureus ATCC 25923 after 24 hrs by broth dilution method. Particulars: ATCC 25923, 24 h. In a few lines:
as §1

Another experiment concerns Pseudomonas aeruginosa. Kind of experiment: Antibacterial activity against Pseudomonas aeruginosa ATCC 27853 after 24 hrs by broth dilution method. Particulars: ATCC 27853, 24 h. In short, it runs like this: as §1
In another experiment the test system is Klebsiella pneumoniae. Kind of experiment: Antibacterial activity against Klebsiella pneumoniae after 24 hrs by broth dilution method. In short, it runs like this: as §1
A further experiment has as its system Candida albicans. The experiment can be described thus: Antifungal activity against Candida albicans after 48 hrs by […].
Experiment [1] deals with Mycobacterium tuberculosis. Kind of experiment: Antitubercular activity against Mycobacterium tuberculosis H37Rv after 7 days by resazurin microtiter assay. The note with it: 168 h.

For `COc1cc(/C=C/c2nnc(-c3cc(Br)c(Br)[nH]3)o2)ccc1O`, the MIC in the experiment with Escherichia coli was determined as 12.5 µg/mL (≈ 28.3 µM); in the experiment on Staphylococcus aureus, 1.56 µg/mL (≈ 3.54 µM); against Pseudomonas aeruginosa it was 12.5 µg/mL (≈ 28.3 µM); in the experiment with Klebsiella pneumoniae, 100 µg/mL (≈ 227 µM); with Candida albicans, 12.5 µg/mL (≈ 28.3 µM); in experiment [1], 112 µg/mL (≈ 255 µM).
In the case of `Brc1cc(-c2nnc(Sc3ccccc3)o2)[nH]c1Br`, the MIC came to 12.5 µg/mL (≈ 31.2 µM) in the experiment with Escherichia coli; 12.5 µg/mL (≈ 31.2 µM) in the experiment on Staphylococcus aureus; 25 µg/mL (≈ 62.3 µM) against Pseudomonas aeruginosa; 100 µg/mL (≈ 249 µM) in the experiment with Klebsiella pneumoniae; 6.25 µg/mL (≈ 15.6 µM) with Candida albicans; 23.5 µg/mL (≈ 58.6 µM) in experiment [1].
With `O=C(CSc1nnc(-c2cc(Br)c(Br)[nH]2)o1)c1ccccc1`, the MIC was 3.12 µg/mL (≈ 7.05 µM) against Escherichia coli; 12.5 µg/mL (≈ 28.2 µM) with Staphylococcus aureus; 12.5 µg/mL (≈ 28.2 µM) in the experiment on Pseudomonas aeruginosa; 100 µg/mL (≈ 226 µM) against Klebsiella pneumoniae; 1.56 µg/mL (≈ 3.52 µM) in the experiment with Candida albicans; 1.5 µg/mL (≈ 3.39 µM) in experiment [1].
As to `COc1ccc(-c2nnc(-c3cc(Br)c(Br)[nH]3)o2)cc1`, the MIC against Escherichia coli stood at 3.12 µg/mL (≈ 7.83 µM); against Staphylococcus aureus, 3.12 µg/mL (≈ 7.83 µM); against Pseudomonas aeruginosa, 6.25 µg/mL (≈ 15.7 µM); with Klebsiella pneumoniae it was 100 µg/mL (≈ 251 µM); in the experiment with Candida albicans, 12.5 µg/mL (≈ 31.3 µM); in experiment [1], 56.5 µg/mL (≈ 142 µM).
Regarding `CSc1nnc(-c2cc(Br)c(Br)[nH]2)o1`, the MIC against Escherichia coli was determined as 12.5 µg/mL (≈ 36.9 µM); against Staphylococcus aureus, 12.5 µg/mL (≈ 36.9 µM); with Pseudomonas aeruginosa, 25 µg/mL (≈ 73.7 µM); against Klebsiella pneumoniae, 100 µg/mL (≈ 295 µM); against Candida albicans it was 12.5 µg/mL (≈ 36.9 µM); in experiment [1] it was 89.5 µg/mL (≈ 264 µM).
Compound `C[C@@H]1[C@H](O)[C@@H](C)/C=C/C=C/C=C/C=C/C=C/C=C/C=C/[C@H](O[C@@H]2O[C@H](C)[C@@H](O)[C@H](N)[C@@H]2O)C[C@@H]2O[C@](O)(C[C@@H](O)C[C@@H](O)[C@H](O)CC[C@@H](O)C[C@@H](O)CC(=O)O[C@H]1C)C[C@H](O)[C@H]2C(=O)O` [AMPHOTERICIN B] returned an MIC against Candida albicans of 1.56 µg/mL (≈ 1.69 µM).
Consider `CCSc1nnc(-c2cc(Br)c(Br)[nH]2)o1`, for which the MIC in the experiment with Escherichia coli was 12.5 µg/mL (≈ 35.4 µM); against Staphylococcus aureus, 12.5 µg/mL (≈ 35.4 µM); against Pseudomonas aeruginosa it was 25 µg/mL (≈ 70.8 µM); with Klebsiella pneumoniae it was 100 µg/mL (≈ 283 µM); against Candida albicans, 12.5 µg/mL (≈ 35.4 µM); in experiment [1], 118 µg/mL (≈ 334 µM).
On to `O=C(O)c1cn(C2CC2)c2cc(N3CCNCC3)c(F)cc2c1=O` [CIPROFLOXACIN], for which the MIC turned out to be 1.56 µg/mL (≈ 4.71 µM) in the experiment on Staphylococcus aureus, 3.12 µg/mL (≈ 9.43 µM) with Pseudomonas aeruginosa and 1.56 µg/mL (≈ 4.71 µM) in the experiment on Klebsiella pneumoniae.
As to `Oc1ccc(-c2nnc(-c3cc(Br)c(Br)[nH]3)o2)cc1`, the MIC against Escherichia coli amounted to 12.5 µg/mL (≈ 32.5 µM); against Staphylococcus aureus it was 12.5 µg/mL (≈ 32.5 µM); in the experiment with Pseudomonas aeruginosa, 6.25 µg/mL (≈ 16.2 µM); with Klebsiella pneumoniae, 100 µg/mL (≈ 260 µM); with Candida albicans, 12.5 µg/mL (≈ 32.5 µM); in experiment [1], 25 µg/mL (≈ 64.9 µM).
With `Brc1cc(-c2nnc(-c3cc(Br)c(Br)[nH]3)o2)[nH]c1Br`, the MIC against Escherichia coli worked out at 1.56 µg/mL (≈ 3.02 µM); against Staphylococcus aureus it was 1.56 µg/mL (≈ 3.02 µM); against Pseudomonas aeruginosa, 6.25 µg/mL (≈ 12.1 µM); in the experiment on Klebsiella pneumoniae, 100 µg/mL (≈ 194 µM); in the experiment with Candida albicans it was 1.56 µg/mL (≈ 3.02 µM); in experiment [1] it was 3.5 µg/mL (≈ 6.79 µM).
Take `Brc1cc(-c2nnc(/C=C/C3=COc4ccccc4C3)o2)[nH]c1Br`: the MIC was determined as 3.12 µg/mL (≈ 6.96 µM) with Escherichia coli; 1.56 µg/mL (≈ 3.47 µM) against Staphylococcus aureus; 12.5 µg/mL (≈ 27.8 µM) with Pseudomonas aeruginosa; 100 µg/mL (≈ 223 µM) against Klebsiella pneumoniae; 12.5 µg/mL (≈ 27.8 µM) in the experiment with Candida albicans; 2 µg/mL (≈ 4.45 µM) in experiment [1].
As for `NNC(=O)c1ccncc1` [ISONIAZID], in experiment [1], the lowest concentration to inhibit growth (MIC) was 0.4 µg/mL (≈ 2.92 µM).
On to `Brc1cc(-c2nnc(/C=C/c3ccccc3)o2)[nH]c1Br`, for which the MIC was found to be 12.5 µg/mL (≈ 31.6 µM) against Escherichia coli; 3.12 µg/mL (≈ 7.91 µM) against Staphylococcus aureus; 6.25 µg/mL (≈ 15.8 µM) in the experiment on Pseudomonas aeruginosa; 100 µg/mL (≈ 253 µM) with Klebsiella pneumoniae; 12.5 µg/mL (≈ 31.6 µM) against Candida albicans; 78.5 µg/mL (≈ 199 µM) in experiment [1].
In the case of `O=C(Cc1ccccc1)c1nnc(-c2cc(Br)c(Br)[nH]2)o1`, the MIC was found to be 3.12 µg/mL (≈ 7.6 µM) in the experiment with Escherichia coli; 3.12 µg/mL (≈ 7.6 µM) against Staphylococcus aureus; 12.5 µg/mL (≈ 30.4 µM) with Pseudomonas aeruginosa; 100 µg/mL (≈ 243 µM) against Klebsiella pneumoniae; 12.5 µg/mL (≈ 30.4 µM) in the experiment on Candida albicans; 146 µg/mL (≈ 355 µM) in experiment [1].
With `Brc1cc(-c2nnc(-c3ccncc3)o2)[nH]c1Br`, the MIC is 12.5 µg/mL (≈ 33.8 µM) against Escherichia coli; 1.56 µg/mL (≈ 4.22 µM) in the experiment on Staphylococcus aureus; 12.5 µg/mL (≈ 33.8 µM) against Pseudomonas aeruginosa; 100 µg/mL (≈ 270 µM) against Klebsiella pneumoniae; 12.5 µg/mL (≈ 33.8 µM) against Candida albicans; 3.5 µg/mL (≈ 9.46 µM) in experiment [1].
In the case of `Brc1cc(-c2nnc(-c3ccccc3)o2)[nH]c1Br`, the MIC against Escherichia coli is 12.5 µg/mL (≈ 33.9 µM); against Staphylococcus aureus, 6.25 µg/mL (≈ 16.9 µM); in the experiment with Pseudomonas aeruginosa it was 6.25 µg/mL (≈ 16.9 µM); in the experiment on Klebsiella pneumoniae it was 100 µg/mL (≈ 271 µM); in the experiment with Candida albicans, 12.5 µg/mL (≈ 33.9 µM); in experiment [1] it was 98.7 µg/mL (≈ 267 µM).
Take `Oc1ccccc1-c1nnc(-c2cc(Br)c(Br)[nH]2)o1`: the MIC in the experiment with Escherichia coli was 3.12 µg/mL (≈ 8.12 µM); in the experiment on Staphylococcus aureus, 1.56 µg/mL (≈ 4.05 µM); in the experiment with Pseudomonas aeruginosa, 12.5 µg/mL (≈ 32.5 µM); against Klebsiella pneumoniae, 100 µg/mL (≈ 260 µM); in the experiment on Candida albicans, 6.25 µg/mL (≈ 16.2 µM); in experiment [1], 36.5 µg/mL (≈ 94.8 µM).
With `Clc1ccc(-c2nnc(-c3cc(Br)c(Br)[nH]3)o2)c(Cl)c1`, the MIC was 12.5 µg/mL (≈ 28.5 µM) against Escherichia coli; 6.25 µg/mL (≈ 14.3 µM) in the experiment on Staphylococcus aureus; 6.25 µg/mL (≈ 14.3 µM) against Pseudomonas aeruginosa; 100 µg/mL (≈ 228 µM) in the experiment with Klebsiella pneumoniae; 12.5 µg/mL (≈ 28.5 µM) with Candida albicans; 1.6 µg/mL (≈ 3.65 µM) in experiment [1].
For `Sc1nnc(-c2cc(Br)c(Br)[nH]2)o1`, the MIC in the experiment with Escherichia coli worked out at 12.5 µg/mL (≈ 38.5 µM); in the experiment on Staphylococcus aureus it was 12.5 µg/mL (≈ 38.5 µM); against Pseudomonas aeruginosa, 12.5 µg/mL (≈ 38.5 µM); in the experiment on Klebsiella pneumoniae, 100 µg/mL (≈ 308 µM); in the experiment with Candida albicans, 12.5 µg/mL (≈ 38.5 µM); in experiment [1], 54.5 µg/mL (≈ 168 µM).
On to `Nc1ccc(-c2nnc(-c3cc(Br)c(Br)[nH]3)o2)cc1`, for which the MIC with Escherichia coli turned out to be 1.56 µg/mL (≈ 4.06 µM); in the experiment with Staphylococcus aureus, 3.12 µg/mL (≈ 8.14 µM); in the experiment on Pseudomonas aeruginosa, 6.25 µg/mL (≈ 16.3 µM); in the experiment on Klebsiella pneumoniae, 100 µg/mL (≈ 260 µM); in the experiment with Candida albicans it was 12.5 µg/mL (≈ 32.5 µM); in experiment [1] it was 16.5 µg/mL (≈ 43 µM).
Turning to `Fc1ccc(Cl)c(-c2nnc(-c3cc(Br)c(Br)[nH]3)o2)c1`, the MIC was 1.56 µg/mL (≈ 3.7 µM) against Escherichia coli; 1.56 µg/mL (≈ 3.7 µM) against Staphylococcus aureus; 6.25 µg/mL (≈ 14.8 µM) in the experiment on Pseudomonas aeruginosa; 100 µg/mL (≈ 237 µM) in the experiment with Klebsiella pneumoniae; 12.5 µg/mL (≈ 29.7 µM) in the experiment with Candida albicans; 6.5 µg/mL (≈ 15.4 µM) in experiment [1].
Regarding `O=[N+]([O-])c1ccc(-c2nnc(-c3cc(Br)c(Br)[nH]3)o2)cc1`, the MIC in the experiment on Escherichia coli was found to be 1.56 µg/mL (≈ 3.77 µM); in the experiment with Staphylococcus aureus it was 1.56 µg/mL (≈ 3.77 µM); against Pseudomonas aeruginosa, 6.25 µg/mL (≈ 15.1 µM); with Klebsiella pneumoniae it was 100 µg/mL (≈ 242 µM); in the experiment on Candida albicans, 1.56 µg/mL (≈ 3.77 µM); in experiment [1], 9 µg/mL (≈ 21.7 µM).
Take `Clc1ccc(-c2nnc(-c3cc(Br)c(Br)[nH]3)o2)cc1`: the minimum inhibitory concentration (MIC) in the experiment with Escherichia coli turned out to be 1.56 µg/mL (≈ 3.87 µM); with Staphylococcus aureus, 1.56 µg/mL (≈ 3.87 µM); against Pseudomonas aeruginosa it was 6.25 µg/mL (≈ 15.5 µM); in the experiment on Klebsiella pneumoniae, 100 µg/mL (≈ 248 µM); in the experiment with Candida albicans, 12.5 µg/mL (≈ 31 µM); in experiment [1] it was 9.5 µg/mL (≈ 23.5 µM).

Values taken from ChEMBL document CHEMBL2150987, “Synthesis and evaluation of novel 1,3,4-oxadiazole derivatives of marine bromopyrrole alkaloids as antimicrobial agent” (2012).
